Results: article PMC10213863 (Cell Reports Medicine, 2023)
Where “and” joins values, the source holds several entries; their conditions need not be identical. Identical values can stand only once.

Key:
[1] = MHV370 blood exposure during food dosing of NZB/W F1 mice; assay type: in vivo, mouse
Summary of the method: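 NZB/W F1 mice were fed diet containing test compound at 0.01% or 0.1%, with fresh food every two weeks. Daily food intake per mouse was calculated per cage. Whole-blood drug concentrations were measured by LC-MS/MS.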

[2] = biological target: T1, TLR7 (Homo sapiens, UniProt Q9NYK1); experiment: HEK293-NFkB-luciferase reporter cells transfected with TLR7, R848 stimulation; assay type: cell-based; conditions: IC50, TLR7 response in HEK transfectants, mean ± SD
T1 sequence (Q9NYK1 27-1049): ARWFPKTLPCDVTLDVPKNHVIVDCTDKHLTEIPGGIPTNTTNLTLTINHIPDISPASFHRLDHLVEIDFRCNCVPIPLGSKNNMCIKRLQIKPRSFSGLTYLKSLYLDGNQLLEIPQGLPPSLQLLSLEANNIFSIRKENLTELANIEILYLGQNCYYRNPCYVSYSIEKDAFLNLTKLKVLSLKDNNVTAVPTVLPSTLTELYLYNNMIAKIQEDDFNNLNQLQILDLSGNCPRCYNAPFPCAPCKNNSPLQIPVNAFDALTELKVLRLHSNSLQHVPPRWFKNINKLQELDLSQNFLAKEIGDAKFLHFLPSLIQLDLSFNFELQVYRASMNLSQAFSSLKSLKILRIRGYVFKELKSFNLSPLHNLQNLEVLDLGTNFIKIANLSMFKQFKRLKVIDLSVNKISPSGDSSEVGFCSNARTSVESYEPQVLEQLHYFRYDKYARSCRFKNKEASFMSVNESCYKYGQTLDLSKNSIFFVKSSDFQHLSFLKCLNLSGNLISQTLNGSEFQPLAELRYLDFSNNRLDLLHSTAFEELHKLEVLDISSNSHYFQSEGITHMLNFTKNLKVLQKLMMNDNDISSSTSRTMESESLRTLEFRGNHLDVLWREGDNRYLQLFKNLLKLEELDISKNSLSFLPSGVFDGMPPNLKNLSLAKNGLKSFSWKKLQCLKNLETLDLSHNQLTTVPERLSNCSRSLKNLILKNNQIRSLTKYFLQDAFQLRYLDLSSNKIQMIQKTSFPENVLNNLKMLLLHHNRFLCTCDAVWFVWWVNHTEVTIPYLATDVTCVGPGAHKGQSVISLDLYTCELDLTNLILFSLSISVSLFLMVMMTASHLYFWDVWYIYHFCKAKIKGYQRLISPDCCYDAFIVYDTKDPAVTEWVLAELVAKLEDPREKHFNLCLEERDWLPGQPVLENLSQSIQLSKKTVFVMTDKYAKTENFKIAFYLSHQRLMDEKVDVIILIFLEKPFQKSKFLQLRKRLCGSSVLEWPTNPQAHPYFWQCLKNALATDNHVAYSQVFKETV
Summary of the method: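 HEK293-NFkB-luciferase cells stably expressing HA-tagged human TLR7 or TLR8 were pre-treated 60 min at 37°C, 5% CO2 with increasing concentrations of test compound or 0.25% v/v DMSO. They were then stimulated 6 h with R848: 0.3 μM for TLR7, 4 μM for TLR8. Luciferase activity […] was read by Bright-Glo luminescence.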

For `Cc1cc(N2CCc3c(c(C)nn3CC34CCC(NC(=O)[C@@H]5COCCN5)(CC3)CC4)C2)c2cnn(C)c2n1` [MHV370, (S)-N-(4-((5-(1,6-dimethyl-1H-pyrazolo[3,4-b]pyridin-4-yl)-3-methyl-4,5,6,7-tetrahydro-1H-pyrazolo[4,3-c]pyridin-1-yl)methyl)bicyclo[2.2.2]octan-1-yl)morpholine-3-carboxamide], the “exposure level in blood” value ([1]; 0.01% MHV370 in food) was 55 nM, the “exposure level in blood” value ([1]; 0.1% MHV370 in food) was 1424 nM and the IC50 [2] was 1 nM and 1.1 nM.
